assay: Toxicity liver stage against HepG2, at 10uM; type: cell-based; design: test concentration 10 uM, cell line HepG2-A16-CD81EGFP; conditions: human, HepG2-A16-CD81EGFP cells; read-out: INHIBITION
In short: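 Uninfected HepG2-A16-CD81EGFP cells, 3 × 10^3 per well, 1536-well, plated on prespotted compound at 10 μM final, parasite-free screening media added to match infected plates; puromycin 10 μM positive, DMSO 0.5% negative; run in parallel with 48 h PbLuc assay at 37 °C, 5% CO2; viability by CellTiter-Glo luminescence, normalized to controls.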

Compound | cytotoxicity at 10 µM
Cc1ccc(C(O)CNCCn2cccn2)cc1C (stereo not drawn) | -6.11%
Cc1ncc(CN2CCCC2c2ccc(C(=O)NCc3ccoc3)s2)s1 (stereo not drawn) | -1.06%
NC(=O)CN1C(=O)CO[C@H]2CN(Cc3ccc(Cl)cc3)C[C@H]21 | 13%
CCN(Cc1nccn1C)C(=O)c1ccc(NCc2ccc(C)o2)nc1 | 9.78%
CN(C)c1cccc(C(=O)Nc2cnn(Cc3ccccn3)c2)c1 | 4.81%
O=C(CCCn1cncn1)NC1CCc2nccn2C1 (stereo not drawn) | 2.03%
O=C(c1c2c(N3CCCC3)ncnc2n2ccccc12)N1CCOCC1 | 9.49%
COc1ccc(C(=O)N2CC(=O)N(C3CCC3)CC(O)C2)cc1OC (stereo not drawn) | 4.35%
CCn1cncc1CN1CCc2nc3sccc3c(=O)n2CC1 | -2.55%
O=C(NCC1CCC1)c1ccnc(-n2ccnc2)c1 | -3.67%
Cc1c(Br)cccc1C(=O)NCC1CCCNC1 (stereo not drawn) | 19.8%
Cc1cnn(CCNc2cnc3ccccc3n2)c1 | 11.4%
CC(C)(C)c1nc(CN2CCOC(Cn3cccn3)C2)no1 (stereo not drawn) | -18.5%
Fc1ccccc1CNc1ccnc(C2CCNCC2)c1 | 8.88%
O=C1CCC(C(=O)Nc2cnn(-c3ccccc3Br)c2)N1 (stereo not drawn) | 3.56%
COc1ccc(C(=O)NS(=O)(=O)c2cncc(Br)c2)cc1OC | 4.36%
CCO[C@@H]1CCN(C(=O)c2ccc[nH]2)[C@@H]1Cc1cnn(C)c1 | 1.44%
Cc1ccnn1CCNC(=O)C1CCN(S(=O)(=O)c2ccc(F)cc2)C1 (stereo not drawn) | -32%
CC(C)c1nnc(NC(=O)CCc2cc(F)ccc2F)[nH]1 | -16.9%
O=C(CC1NC(N2CCc3ccccc32)=NC1=O)Nc1ccc(Cl)cc1 (stereo not drawn) | 1.54%
CNC(=O)CNC(=O)Nc1ccc(F)c(Br)c1 | 7.92%

Compound | cytotoxicity at 10 µM
O=S(=O)(NCCCn1cncn1)c1ccc2c(c1)CCO2 | -10.2%
CCn1cc(-n2cc3nc(N4CCC(O)CC4)[nH]cc-3c2=O)cn1 | 5.01%
Cc1noc(C)c1CN(C)c1ncnc2ccccc12 | -6.4%
O=C(CCc1nc(-c2ccccc2)no1)N[C@H]1COC[C@@H]1N1CCCC1 | -1.83%
C[C@H]1CN(Cc2cccc(F)c2)C[C@@]12CCN(CC(=O)N(C)C)C2=O | -7.13%
Cc1noc(C)c1CN(C)CC(=O)Nc1ccnn1C(C)C1CC1 (stereo not drawn) | -2.82%
Cc1cc(C)cc(C(=O)Nc2cn[nH]c2)c1 | -6.57%
Cc1nonc1CN(C)c1nc(-c2cccnc2)nc2c1CCNC2 | 4.05%
CC(C)Nc1nc2c(c(NC3CC3)n1)CN(C(=O)Cc1ccsc1)CC2 | 10.4%
CCCc1nc(CN2CCOC(Cn3cncn3)C2)no1 (stereo not drawn) | -7.03%
Cc1nn(C)c(Cl)c1C1CCCN1CCc1ccccn1 (stereo not drawn) | 4.6%
Cc1noc(CN(C)c2ccccc2)n1 | 8.82%
O=S(=O)(Cc1ccccc1Cl)CC(O)CO (stereo not drawn) | 6.44%
COc1cccc(CNC(=O)N2CCN(Cc3cc(C)on3)CC2)c1 | -1.58%
CN(C)C(=O)CN1C[C@H]2CC[C@@H](C1)N(Cc1ccccc1C#N)C2 | -0.898%
CCC[C@H]1CN(S(=O)(=O)c2ccccc2)C[C@@H]1N | 1.35%
Cc1ncc(Cl)c(C(=O)N2CCCC(n3nc(C)nc3C)C2)n1 (stereo not drawn) | -0.426%
CC(C(=O)O)n1nc(C(F)(F)F)c(Br)c1C1CC1 (stereo not drawn) | 10.3%
CCCN1CCC(C(=O)NCCN(CC)c2ccccc2C)CC1 | 15.7%
CCOc1cc(CNCc2cnc(C)cn2)c(Cl)cc1OC(C)C | 4.86%
c1csc(-c2noc(COCC3CCCO3)n2)c1 (stereo not drawn) | -1.62%

Compound | cytotoxicity at 10 µM
c1cncc(N2CCCC3(CCN(CCN4CCCC4)CC3)C2)c1 | -2.95%
Cc1csc(CN2CCC3(CC2)COC(COCC2CC2)C3)n1 (stereo not drawn) | -108%
O=C(c1nc(=O)[nH][nH]1)N1CCCCCC1 | 14.1%
CN1CCOC(CNC(=O)Cc2ccccc2F)C1 (stereo not drawn) | -3.87%
Cc1nn(C)c(C)c1C1CCCN1C(=O)c1ccc(CN(C)C)cc1 (stereo not drawn) | -7.79%
COc1ccc(-n2c(SC)nc(O)c(Cc3ccccc3)c2=O)cc1 | -7.52%
CC1CCN(C[C@H]2CN3CC[C@H]2C[C@@H]3CNC(=O)c2ccco2)CC1 | -1.55%
c1cc(CNCc2ccc(-n3cncn3)nc2)cc(OC2CCCC2)c1 | 2.3%
CCCn1cnnc1CNC(=O)CC1C(=O)NCCN1CC(C)(C)C (stereo not drawn) | -0.798%
COCCC(=O)N1CCC2(CC1)CN(C(C)=O)Cc1ccccc1O2 | 0.245%
C[C@@H]1CN(C(=O)CCCN2CCOCC2)CC[C@@]1(O)C1CCC1 | -2.95%
Cn1cc(CNCC(c2ccc(Cl)cc2)n2cccn2)cn1 (stereo not drawn) | 1.21%
CC(C)Cn1cnc2ccc(NC(=O)CCCn3cccn3)cc2c1=O | -4.06%
COCCN(Cc1sccc1C)C(=O)C1CCN(C(C)C)CC1 | -2.72%
COCc1ccccc1NC(=O)NCc1ccc(OCC2CC2)nc1 | 3.88%
Cc1nc(NC(=O)OC(C)(C)C)sc1C(=O)O | 7.89%
CC(C)[C@H]1COC(=O)N1Cc1nccn1C1CC1 | -15.4%
CN(C)C(C(=O)NCCn1cccc1)c1cccc(F)c1 (stereo not drawn) | -1.23%
COc1cccc(C2CCCN2Cc2nc3c(cnn3C)c(=O)[nH]2)c1 (stereo not drawn) | -4.35%
Cc1cc(C)c(C(=O)NC(c2nnc3n2CCNCC3)C(C)C)c(C)c1 (stereo not drawn) | -7.01%
CCN1CCN(CCC(=O)NC2CC(c3cccc(Cl)c3)C2)CC1 (stereo not drawn) | -7.37%

Compound | cytotoxicity at 10 µM
Cc1cc(N2CCN(Cc3ccc(-c4cc[nH]n4)o3)CC2)cc(C)n1 | 2.17%
Cc1cccnc1NC(=O)C1CCCN1Cc1ccccc1 (stereo not drawn) | 10.2%
Cn1cnc(-c2nc(C(=O)NCCN3CCOCC3)c3ccccn23)c1 | -103%
NC(=O)CC1c2cccnc2C(=O)N1Cc1ccccc1 (stereo not drawn) | -5.8%
Cc1cnc(-c2nc(C3CCN(Cc4ccccc4O)CC3)no2)cn1 | 3.66%
COCCNC(=O)CN1CCN(c2nc(C)cs2)C(C)C1 (stereo not drawn) | -4.03%
CCCc1nc(C)c(C(=O)NCCn2ccnc2)s1 | 8.14%
CC(O)c1cccc(N2CCC3(CCC(=O)N(CC(N)=O)C3)CC2)n1 (stereo not drawn) | -2.55%
Cc1cnn(CC2CCCN2Cc2noc(-c3ccccc3)n2)c1 (stereo not drawn) | 0.441%
c1ccc(-c2nc(CN3CCn4c(nnc4C4CC4)C3)no2)cc1 | -3.47%
CCOc1ccc(C(=O)CCC(=O)NCc2csc(N)n2)cc1C | 7.34%
O=C(Cc1csc(-c2ccco2)n1)N1CCSCC1 | -16.2%
CC(C)[C@@H]1CN(CCCOc2ccc(F)cc2)C[C@H]1NS(C)(=O)=O | -46.4%
Cc1ccccc1CN1C[C@H]2CC[C@@H](C1)N(CC1CCC1)C2=O | 4.86%
CC(C)S(=O)(=O)NCC1CCCN(C(=O)c2ccc3c(c2)CCC3)C1 (stereo not drawn) | -14.7%
CCc1cc(N2CCC(NCCc3ccccc3F)CC2)nc(C)n1 | 7.33%
Cc1cccc(OCCN2CCC(c3ccnn3CCO)CC2)c1 | -4.87%
COc1nn(C)c2c1CCCN(C(=O)c1ccccc1F)C2 | 11.5%
CC(C)c1noc(CN2CCCN(Cc3cccs3)CC2)n1 | -6.86%
Cc1ccc(CN2CC[C@@H](NS(C)(=O)=O)[C@@H]2Cc2ccncc2)o1 | -3.18%
